PfHsp90 set2: inhibits growth of yeast expressing Plasmodium falciparum Hsp90; S. cerevisiae expressing PfHsp90, BacTiter-Glo ATP, 48 h; yeast lacking PDR1 and PDR3 efflux regulators; inhibition, % at 9.4 µM; 0.32% of 310,000 active;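 active = every replicate shows inhibition above about 80%, whatever the replicate mean, limit read from the data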;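 note: 0% = DMSO neutral controls and 100% = 20 µM radicicol positive controls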
Ecoli rRNA inh: selective bacterial rRNA inhibition in E. coli. E. coli WT GFP vs humanized-ribosome RFP mutants, fluorescence, 24 h; stronger effect = lower value; DMSO median 0, no signal -100. GFP signal change (wild-type ribosome), % (test concentration not listed). 1.6% of 350,000 active;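 active = significant combined selectivity score with lowered wild-type GFP, culture density cut under 30%, mutant RFP and density less affected; inactive = any of these conditions unmet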
S100A4 inh HTS: S100A4-myosin IIA interaction inhibition; inhibition, % at 10.7 µM; 0.14% of 360,000 active; S100A4/TAMRA-MyoIIA peptide fluorescence polarization;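 active = mean inhibition of at least 70% across replicates, with every replicate also reaching that level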
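Compound dosing: one dose per compound; test system: human S100A4 monomer with TAMRA-labelled myosin IIA peptide; probe or stimulus: TAMRA-labelled myosin IIA heavy-chain peptide probe, 5 nM; medium: HEPES buffer with Ca2+, pH 7.2; schedule: 5 min incubation before reading; benchmarks: neutral control DMSO, positive control TFP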
Cneo AK release: Cryptococcus neoformans lysis via adenylate kinase release. AID 651654. lysis activity, % at 15 µM. C. neoformans lysis, adenylate kinase release luminescence, 4 h; normalised: neutral wells 0, clomiphene wells 100. 0.2% of 360,000 active;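 active = mean lysis activity across replicates of at least 80%, whatever share of replicates individually reach that level; inactive = mean lysis activity below 80%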
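Material – log-phase Cryptococcus neoformans yeast cells · Input – 5 × 10^6 yeast cells/mL · Medium – fresh YPD growth medium · Doses – single compound concentration per well · Timing – static 4 h at 37 °C with compound, 1 h detection · Detection – adenylate kinase release luminescence · Read-out – signal increase indicating cell lysis · Control set – Clomiphene as positive lysis control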
AF4-AF9 inh: inhibitors of human MLL-AF4/AF9 interaction; AlphaScreen, biotin-AF4 peptide binding to FLAG-AF9; 0.47% of 350,000 active; AID 651704; P42568; inhibition, % at 10 µM;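 active = every replicate reaching a set inhibition limit, whatever the replicate mean, cut at about 25% in these data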;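 note: 0% = plate neutral control median and 100% = total signal loss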
DENV2 CPE: protects cells from dengue virus 2 cytopathic effect; DENV2-infected cells, cytopathic effect rescue, plate reader; CPE inhibition, % at 9.99 µM; 1.7% of 350,000 active; AID 651640; in the data active = CPE inhibition above about 20%, passing the limit was not always enough; tested in BHK-21 cells;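 note: 0% = median of neutral control wells and 100% = median of positive control wells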
Numbers without * were called inactive; . = no result given; ! = not confirmed by another sample. This is a sample that favours compounds with a hit; in the whole collection about 3.2% have one here.

SMILES | PfHsp90 set2 | Ecoli rRNA inh | S100A4 inh HTS | Cneo AK release | AF4-AF9 inh | DENV2 CPE
Cc1ccccc1-c1ccc([C@H]2[C@@H](CO)N3C(=O)CN(C(=O)c4ccccn4)C[C@@H]23)cc1 | . | -7 | 6 | . | 1 | -7
C[C@@H]1CN([C@@H](C)CO)C(=O)c2cc(NS(=O)(=O)c3cccs3)ccc2O[C@H]1CN(C)S(=O)(=O)c1ccc(Cl)cc1 | . | -3 | 0 | 0 | -2 | 5
O=C(C[C@H]1C/C=C\CC[C@H](Cc2ccc(F)cc2)C(=O)O[C@@H](c2ccccc2)CNC1=O)N[C@H](CO)Cc1ccccc1 | 13 | 6 | 7 | -1 | 1 | 86*
COc1cc(OC)cc(C(=O)N2CCCC(Nc3ccc(F)cc3)C2)c1 (configuration not stated) | 12 | -12 | -7 | 0 | 2 | 4
C[C@@H]1CN([C@@H](C)CO)C(=O)c2cc(NC(=O)c3ccccc3)ccc2O[C@@H](C)CCCCO[C@@H]1CN(C)Cc1ccccc1 | . | 0 | . | -8 | . | 35*
O=C(/C=C/c1ccccc1)c1ccc(NC2=NCCCS2)cc1 | 12 | -26* | 2 | -8 | 10 | -2
CCC(=O)N1CCCCN2[C@@H](CO)[C@@H](c3ccc(C#Cc4cccnc4)cc3)[C@@H]2C1 | . | 25 | -1 | 52 | -4 | 23*
C[C@H]1CCCCO[C@@H](CN(C)Cc2ccc(C(=O)O)cc2)[C@@H](C)CN([C@@H](C)CO)C(=O)c2cc(NC(=O)c3ccccc3)ccc2O1 | . | 1 | 19 | -1 | -1 | -7
CCCC(=O)N1CC2(C1)CN(C(=O)C1CCCC1)[C@H](CO)c1[nH]c3cc(OC)ccc3c12 | . | 0 | . | . | . | .
COc1ccc(/C=N/NC(=O)c2cc(-c3ccc4c(c3)OCO4)n[nH]2)cc1OC | -16 | -20* | -1 | . | -1 | -9
Clc1nssc1=Nc1ccc(Br)cc1 | 105* | -52 | -1 | . | -3 | -3
C[C@@H]1CN([C@H](C)CO)S(=O)(=O)c2ccc(C#Cc3ccccc3)cc2O[C@@H]1CN(C)C(=O)CN(C)C | . | 2 | -6 | 1 | 20 | 40*!
COc1ccccc1-c1ccc2c(c1)[C@H]1[C@H](CCN1C(=O)C1CCOCC1)[C@H](CO)N2 | . | 3 | -9 | 2 | 1 | -8
COCc1ccc(-c2c(-c3ccsc3)sc3ccccc23)cc1 | -2 | -2 | -5 | 0 | -1 | -7
COc1cccc(C(=O)Nc2ccc3c(c2)OC[C@@H](C)N(C(C)=O)C[C@H](C)[C@@H](OC)CN(C)C3=O)c1 | . | -6 | . | . | . | .
O=C(NCCO)c1cc2c([nH]c3ccccc32)c(-c2ccc(F)cc2)n1 | -10 | -25 | -2 | 1 | -3 | 8
C[C@H]1CN(C)C(=O)Cc2cc(NS(C)(=O)=O)ccc2O[C@@H]1CN(C)S(C)(=O)=O | . | 1 | . | . | . | .
O=C1c2ccccc2C(=O)c2c1cccc2N(CCO)CCO | -42 | -24 | -7 | -1 | 28* | -2
C/C=C/c1ccc([C@H]2[C@@H](CO)N3CCCCN(C(=O)Nc4ccc(OC)cc4)C[C@H]23)cc1 | . | -3 | -1 | 0 | 8 | 1
O=C(NCC1CCCCC1)[C@H]1[C@H](CO)[C@H]2Cn3c(ccc(-c4ccccc4F)c3=O)[C@@H]1N2 | . | -1 | 2 | -1 | 9 | -8
CC1=C(/C=C/C(C)=C/C=C/C(C)=C/CO)C(C)(C)CCC1 | -13 | -1 | -17 | -1 | -5 | 122*
O=C(Cc1ccccn1)N1CC(=O)N2[C@H](CO)[C@@H](c3ccc(C#CC4CCCCC4)cc3)[C@@H]2C1 | . | -12 | -2 | . | 8 | 26*
Cc1ccc(S(=O)(=O)N(C)C[C@H]2OCCCC[C@@H](C)Oc3ccc(NC(=O)NC(C)C)cc3C(=O)N([C@H](C)CO)C[C@@H]2C)cc1 | . | -7 | -5 | 1 | -2 | 72*
